In ChEMBL document CHEMBL1126589, “Substituted 3-(phenylmethyl)-1H-indole-5-carboxamides and 1-(phenylmethyl)indole-6-carboxamides as potent, selective, orally active antagonists of the peptidoleukotrienes” (J Med Chem, 1993):

Tests used:
[1] = molecular target: T1, Cysteinyl leukotriene receptor 1 (Cavia porcellus, UniProt Q2NNR5); assay: Binding affinity against leukotriene receptor (LTD4) from guinea pig lung parenchymal membranes using [3H]LTD4 as radio ligand; assay type: tissue-based, Lung parenchyma
T1 sequence (Q2NNR5 whole entry): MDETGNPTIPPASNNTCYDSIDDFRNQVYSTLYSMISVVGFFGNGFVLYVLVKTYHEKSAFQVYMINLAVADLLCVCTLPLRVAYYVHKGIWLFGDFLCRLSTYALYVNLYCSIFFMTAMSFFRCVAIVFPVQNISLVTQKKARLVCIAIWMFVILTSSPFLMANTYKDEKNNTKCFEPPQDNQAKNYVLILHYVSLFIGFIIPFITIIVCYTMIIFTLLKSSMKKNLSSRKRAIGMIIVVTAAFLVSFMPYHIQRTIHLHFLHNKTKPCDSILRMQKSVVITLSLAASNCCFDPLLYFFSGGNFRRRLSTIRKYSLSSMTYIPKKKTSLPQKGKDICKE
Procedure, shortened: (§1)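 Displacement of [3H]LTD4 from guinea pig lung parenchymal membranes; Ki is the mean of two experiments run in duplicate with separate batches, reported as pKi (-log Ki).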

[2] = test system: Cavia porcellus; assay: Effective dose against LTD4-induced bronchoconstriction in guinea pig after peroral administration; assay type: functional; settings: po
Procedure, shortened: (§2)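 Conscious guinea pigs challenged with LTD4 ("dyspnea" model) after oral or intravenous dosing; percent protection from LTD4-induced dyspnea plotted against dose to derive ED50; po/iv ratio taken from the oral and intravenous ED50 values.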

[3] = molecular target: T2, Cysteinyl leukotriene receptor 1 (Cavia porcellus) (UniProt Q2NNR5); assay: Binding affinity against leukotriene receptor (LTE4) from guinea pig tracheal spirals; assay type: tissue-based
T2 sequence (whole entry): T1 sequence (Q2NNR5 whole entry)
Procedure, shortened: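 Functional antagonism in isolated guinea pig tracheal spirals contracted with LTE4 as agonist; KB derived from concentration-response curves, n = number of curves.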

[4] = ED50 ratio of LTD4 peroral administration / LTD4 intravenous administration; assay type: functional; procedure, shortened: as §2
[5] = molecular target: T1, Cysteinyl leukotriene receptor 1; assay: Binding affinity to the leukotriene receptor (LTD4) from guinea pig lung parenchymal membranes assayed using [3H]LTD4 as radioligand; assay type: tissue-based, Lung parenchyma; procedure, shortened: as §1
[6] = test system: Cavia porcellus; assay: Effective dose against LTD4-induced bronchoconstriction in guinea pig after intravenous administration; assay type: functional; procedure, shortened: as §2
[7] = test system: Rattus norvegicus; assay: Integrated area under the blood concentration vs time curve for the period 0-24 hr postdose of 1 mg/kg in rat; assay type: ADME, organism-based; set-up: time < 24 hr, dose 1 mg/kg; settings: in vivo
[8] = Maximum concentration in whole blood recorded in the period 0-24 hr postdose of 1 mg/kg in rat; assay type: ADME, organism-based; set-up: dose 1 mg/kg
[9] = test system: Rattus norvegicus; assay: Maximum concentration in whole blood recorded in the period 0-24 hr postdose of 1 mg/kg in rat (normalized to a 1 mg/kg dose); assay type: ADME, organism-based; set-up: dose 1 mg/kg; settings: in vivo
Procedure, shortened: (§3)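 Sprague-Dawley rats, fasted overnight, cannulated in carotid artery and/or jugular vein at least 20 h before dosing. Oral doses 1 or 2.5 mg/kg, iv 2.5 mg/kg via jugular cannula, in polyethylene glycol/phosphate buffered saline. Unchanged compound in whole blood measured by HPLC over 0–24 h; AUC by trapezoidal rule; values also normalized to 1.0 mg/kg.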

[10] = test system: Rattus norvegicus; assay: Integrated area under the blood concentration vs time curve for the period 0-24 hr postdose of 1 mg/kg (normalized to a 1 mg/kg dose) in rat; assay type: ADME, organism-based; set-up: dose 1 mg/kg, time < 24 hr; settings: in vivo; procedure, shortened: as §3

Compound	Ki [1]	ED50 [2]	pKB [3]	Ki [5]	ED50 [6]	also measured
COc1cc(C(=O)NS(=O)(=O)c2ccccc2C)ccc1Cc1cn(C)c2ccc(C(=O)NCC(C)C)cc12	6.31 nM	> 30 µmol/kg	8.6			
CCC(CC)CNC(=O)c1ccc2c(c1)c(Cc1ccc(C(=O)NS(=O)(=O)c3ccccc3C)cc1OC)cn2C(C)C		4.7 µmol/kg	8.8	0.501 nM	0.02 µmol/kg	Ratio [4]: 300
CCCn1cc(Cc2ccc(C(=O)NS(=O)(=O)c3ccccc3C)cc2OC)c2cc(C(=O)NCC(C)C)ccc21		31 µmol/kg	9.1	2 nM	0.07 µmol/kg	Ratio [4]: 456
CCC(CC)CNC(=O)c1ccc2c(c1)c(Cc1ccc(C(=O)NS(=O)(=O)c3ccccc3C)cc1OC)cn2Cc1ccccc1			8.3	1.26 nM		
CCC(CC)CNC(=O)c1ccc2c(c1)c(Cc1ccc(C(=O)NS(=O)(=O)c3ccccc3Br)cc1OC)cn2C	3.98 nM	21.4 µmol/kg	9.1		0.84 µmol/kg	Ratio [4]: 25
CCCCN(CCCC)C(=O)c1ccc2c(c1)c(Cc1ccc(C(=O)NS(=O)(=O)c3ccccc3C)cc1OC)cn2C				79.4 nM		
CCCCCCC(C)CNC(=O)c1ccc2c(c1)c(Cc1ccc(C(=O)NS(=O)(=O)c3ccccc3C)cc1OC)cn2C (configuration not stated)			7.5	7.94 nM		
CCCCC(CC)CNC(=O)c1ccc2c(c1)c(Cc1ccc(C(=O)NS(=O)(=O)c3ccccc3C)cc1OC)cn2C (configuration not stated)		8.06 µmol/kg	8.1	6.31 nM	0.28 µmol/kg	Ratio [4]: 29
COc1cc(C(=O)NS(=O)(=O)c2ccccc2C)ccc1Cc1cn(C)c2ccc(C(=O)NCCC(C)C)cc12				15.8 nM		
COc1cc(C(=O)NS(=O)(=O)c2ccccc2C)ccc1Cc1cn(C)c2ccc(C(=O)NC3CCCCC3)cc12				100 nM		
CCC(CC)CNC(=O)c1ccc2c(CC(C)C)cn(Cc3ccc(C(=O)NS(=O)(=O)c4ccccc4C)cc3OC)c2c1	6.31 nM		8.2			
CCCn1cc(Cc2ccc(C(=O)NS(=O)(=O)c3ccccc3)cc2OC)c2cc(C(=O)NCC(CC)CC)ccc21	3.98 nM		7.7			
COc1cc(C(=O)NS(=O)(=O)c2ccccc2C)ccc1Cc1cn(C)c2ccc(NC(=O)CC3CCCC3)cc12		0.41 µmol/kg	9.7		0.02 µmol/kg	Ratio [4]: 22
CCCc1cn(Cc2ccc(C(=O)NS(=O)(=O)c3ccccc3C)cc2OC)c2cc(C(=O)NCC(CC)CC)ccc12	1.26 nM		8.8			
COc1cc(C(=O)NS(=O)(=O)c2ccccc2C)ccc1Cc1cn(C)c2ccc(C(=O)NCCc3ccccc3)cc12				79.4 nM		
CCC(CC)CNC(=O)c1ccc2c(c1)c(Cc1ccc(C(=O)NS(=O)(=O)c3ccccc3C)cc1OC)cn2C	2 nM	14.7 µmol/kg	8		1.09 µmol/kg	Ratio [4]: 14; AUC [7]: 5740 ng·h/mL; Cmax [8]: 410 ng/mL
CCC(CC)CNC(=O)c1ccc2c(c1)c(Cc1ccc(C(=O)NS(=O)(=O)c3ccccc3C)cc1OC)cn2C1CCCC1				2.51 nM		
CCC(CC)CNC(=O)c1ccc2ccn(Cc3ccc(C(=O)NS(=O)(=O)c4ccccc4C)cc3OC)c2c1				12.6 nM		
CCCCCC(C)CNC(=O)c1ccc2c(c1)c(Cc1ccc(C(=O)NS(=O)(=O)c3ccccc3C)cc1OC)cn2C (configuration not stated)				10 nM		
COc1cc(C(=O)NS(=O)(=O)c2ccccc2C)ccc1Cc1cn(C)c2ccc(C(=O)NCC(C)(C)C)cc12			7.5	15.8 nM		

Compound	Ki [1]	ED50 [2]	pKB [3]	Ki [5]	ED50 [6]	also measured
COc1cc(C(=O)NS(=O)(=O)c2ccccc2C)ccc1Cn1cc(C)c2ccc(C(=O)NCC3CCCC3)cc21		~30 µmol/kg	8.9	10 nM	1.62 µmol/kg	Ratio [4]: ~20
CCCn1cc(Cc2ccc(C(=O)NS(=O)(=O)c3ccccc3C)cc2OC)c2cc(C(=O)NCC(CC)CC)ccc21		5.6 µmol/kg	8.9	0.794 nM	0.04 µmol/kg	Ratio [4]: 137
CCC(CC)CNC(=O)c1ccc2c(CC3CCCC3)cn(Cc3ccc(C(=O)NS(=O)(=O)c4ccccc4C)cc3OC)c2c1	1 nM					
CCC(CC)CNC(=O)c1ccc2c(CC3CCCCC3)cn(Cc3ccc(C(=O)NS(=O)(=O)c4ccccc4C)cc3OC)c2c1	2.51 nM					
COc1cc(C(=O)NS(=O)(=O)c2ccccc2C)ccc1Cn1cc(C)c2ccc(NC(=O)CC3CCCC3)cc21		0.3 µmol/kg	9.3			
CCC(CC)CNC(=O)c1ccc2c(CCc3ccccc3)cn(Cc3ccc(C(=O)NS(=O)(=O)c4ccccc4C)cc3OC)c2c1	25.1 nM					
COc1cc(C(=O)NS(=O)(=O)c2ccccc2C)ccc1Cc1cn(C)c2ccc(C(=O)NCC3CCCC3)cc12			8.4	3.16 nM	0.69 µmol/kg	Ratio [4]: 28
C/C=C\c1cn(Cc2ccc(C(=O)NS(=O)(=O)c3ccccc3C)cc2OC)c2cc(C(=O)NCC(CC)CC)ccc12	50.1 nM					
CCCC(C)CNC(=O)c1ccc2c(c1)c(Cc1ccc(C(=O)NS(=O)(=O)c3ccccc3C)cc1OC)cn2C (configuration not stated)			8.5	6.31 nM		
CCC(C)CNC(=O)c1ccc2c(c1)c(Cc1ccc(C(=O)NS(=O)(=O)c3ccccc3C)cc1OC)cn2C (configuration not stated)		20 µmol/kg	8.7	5.01 nM	1.39 µmol/kg	Ratio [4]: 14
CCCn1cc(Cc2ccc(C(=O)NS(=O)(=O)c3ccccc3C)cc2OC)c2cc(C(=O)NCC3CCCC3)ccc21		4.8 µmol/kg	8.7	0.316 nM	0.03 µmol/kg	Cmax [9]: 106 ng/mL; Ratio [4]: 179; AUC [10]: 1610 ng·h/mL
CCCCC(CC)NC(=O)c1ccc2c(c1)c(Cc1ccc(C(=O)NS(=O)(=O)c3ccccc3C)cc1OC)cn2C (configuration not stated)				126 nM		
CCCn1cc(Cc2ccc(C(=O)NS(=O)(=O)c3ccccc3)cc2OC)c2cc(C(=O)NCC(C)C)ccc21	7.94 nM		7.6			
COc1cc(C(=O)NS(=O)(=O)c2ccccc2C)ccc1Cc1cn(C)c2ccc(C(=O)N(C)CC(C)C)cc12				63.1 nM		
CCC(CC)CNC(=O)c1ccc2c(c1)c(Cc1ccc(C(=O)NS(=O)(=O)c3ccccc3Cl)cc1OC)cn2C	6.31 nM					
C=CCn1cc(Cc2ccc(C(=O)NS(=O)(=O)c3ccccc3C)cc2OC)c2cc(C(=O)NCC3CCCC3)ccc21		9.9 µmol/kg	8.3	0.398 nM	0.03 µmol/kg	
CCC(CC)CNC(=O)c1ccc2c(C)cn(Cc3ccc(C(=O)NS(=O)(=O)c4ccccc4C)cc3OC)c2c1			8.4	2.51 nM		
CCc1cn(Cc2ccc(C(=O)NS(=O)(=O)c3ccccc3C)cc2OC)c2cc(C(=O)NCC(CC)CC)ccc12			8.2	3.16 nM		
CCCn1cc(Cc2ccc(C(=O)O)cc2OC)c2cc(C(=O)NCC(C)C)ccc21	2510 nM					
CCCC1CCN(C(=O)c2ccc3c(c2)c(Cc2ccc(C(=O)NS(=O)(=O)c4ccccc4C)cc2OC)cn3C)CC1				100 nM		
